Measured values taken from ChEMBL document CHEMBL1287740, “Synthesis and bio-evaluation of alkylaminoaryl phenyl cyclopropyl methanones as antitubercular and antimalarial agents” (Bioorg Med Chem, 2010).
Converted amounts (≈) assume the structure as drawn. The source made the active and inactive calls. The rule behind the calls is not given here.

Experiments:
[1] = system: Mycobacterium tuberculosis; test: Antimicrobial activity against Mycobacterium tuberculosis H37Rv after 30 days by agar microdilution method; type: functional
In short: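 Twofold dilutions of compound in DMSO incorporated into Middlebrook 7H10 medium with OADC supplement in slanted tubes, preincubated 37 °C for 24 h, then streaked with H37Rv harvested from L-J medium into 0.85% saline with 0.05% Tween-80 (5 × 10^5 bacilli per tube). Incubated at 37 °C; MIC = lowest concentration giving complete inhibition of colonies versus drug-free control.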

Plasmodium falciparum [2] = test: Antimalarial activity against Plasmodium falciparum 3D7 assessed as maturation of schizonts after 24 to 32 hrs by microdilution method; type: functional
In short: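 P. falciparum 3D7 (chloroquine sensitive); twofold serial dilutions in complete RPMI 1640 from 10 mg/ml DMSO stocks, parasitized RBCs added (final hematocrit 3–4%, 1.0–2.0% parasitaemia, >95% rings). Incubated 24–32 h at 37 °C with 5% CO2. Thin smears stained with 15% Giemsa; schizont maturation scored against controls to give MIC.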

Plasmodium falciparum [3] = test: Antimalarial activity against Plasmodium falciparum 3D7 assessed as radiolabeled hypoxanthine uptake after 48 hrs by scintillation counting; type: functional, organism-based; settings: 3D7, 48 h
In short: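 Chloroquine-sensitive P. falciparum 3D7 asynchronous culture at 0.5% parasitaemia and 1.5% hematocrit, exposed to compounds for 24 h at 37 °C in CO2. Radiolabelled hypoxanthine (0.5 µCi/well) then added and incubation continued 48 h. Cells harvested onto filter paper, and radioactivity counted by scintillation β-counter. IC50 derived from hypoxanthine uptake.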

[4] = Cytotoxicity against african green monkey Vero cells after 72 hrs; type: cell-based; settings: chlorocebus sabaeus
In short: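 Vero (C1008 monkey kidney) cells grown in MEM + 15% FBS, 5% CO2, 37 °C. Trypsinized cells at 1 × 10^5 cells/ml seeded and allowed to adhere overnight, then exposed to serial compound dilutions for 72 h. Resazurin added and fluorescence read after 4 h.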

[5] = Selectivity index, ratio of CC50 for african green monkey (Cercopithecus aethiops) Vero cells to IC50 for Plasmodium falciparum 3D7; type: functional
In short: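 Ratio of Vero CC50 (resazurin fluorescence after 72 h exposure) to P. falciparum 3D7 IC50 (radiolabelled hypoxanthine uptake; 24 h compound exposure, then 48 h with label).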

Mycolicibacterium aurum [6] = test: Inhibition of type II fatty acid biosynthesis pathway in Mycobacterium aurum at 25 uM after 12 hrs by lacZ reporter assay relative to untreated control; type: functional
In short: (§1)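 Recombinant M. aurum lacZ reporter strains (kasA promoter or hsp60 promoter) grown in Sauton's medium with kanamycin at 37 °C to 0.5 OD600, diluted to 0.04–0.05 OD, equilibrated 2 h, then treated 12 h at 37 °C (10, 25, 50, 75 µM). Cells sonicated in PBS pH 7.2 and protein normalized by Bradford. β-gal measured with ONPG (4 mg/ml), 30 min at 37 °C, stopped with Na2CO3, OD 410 nm. Triplicates, relative to untreated control.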

Mycolicibacterium aurum [7] = test: Inhibition of type II fatty acid biosynthesis pathway in Mycobacterium aurum at 50 uM after 12 hrs by lacZ reporter assay relative to untreated control; type: functional; in short: as §1

Compound | MIC [1] | MIC (Plasmodium falciparum [2]) [µg/mL] | IC50 (Plasmodium falciparum [3]) [µg/mL] | CC50 at 72 h [4] [µg/mL] | Ratio CC50/IC50 [5] | inhibition at 25 µM (Mycolicibacterium aurum [6]) [%] | inhibition at 50 µM (Mycolicibacterium aurum [7]) [%] | inhibition (Mycolicibacterium aurum [6]) | inhibition (Mycolicibacterium aurum [7])
CN(C)c1ccc(C(=O)C2CC2c2ccc(Cl)cc2)cc1 (centres undefined) | Insoluble | 10 (≈ 33.4 µM) | 1.43 (≈ 4.77 µM) | 344 (≈ 1150 µM) | 240.4 | – | – | – | –
O=C(/C=C/c1ccc(Cl)cc1)c1ccc(N2CCCCC2)cc1 | > 12.5 µg/mL | 50 (≈ 153 µM) | 8.92 (≈ 27.4 µM) | 235 (≈ 720 µM) | 26.3 | – | – | – | –
CCCCCCCCCCCCCCCCNc1ccc(C(=O)C2CC2c2ccc(Cl)cc2)cc1 (centres undefined) | Insoluble | 50 (≈ 101 µM) | 4.57 (≈ 9.21 µM) | 410 (≈ 826 µM) | 89.68 | 36 | 36.7 | – | –
O=C(c1ccc(NC2CCCCC2)cc1)C1CC1c1ccc(Cl)cc1 (centres undefined) | > 12.5 µg/mL | 10 (≈ 28.3 µM) | 0.75 (≈ 2.12 µM) | 196 (≈ 554 µM) | 261.57 | – | – | inactive | inactive
CCCCCCCNc1ccc(C(=O)C2CC2c2ccc(Cl)cc2)cc1 (centres undefined) | > 12.5 µg/mL | 0.3 (≈ 0.811 µM) | 0.08 (≈ 0.216 µM) | 398 (≈ 1080 µM) | 4975 | – | – | inactive | inactive
CCCCN(CCCC)c1ccc(C(=O)C2CC2c2ccc(Cl)cc2)cc1 (centres undefined) | 12.5 µg/mL (≈ 32.6 µM) | 10 (≈ 26 µM) | 0.73 (≈ 1.9 µM) | 431 (≈ 1120 µM) | 590.04 | 41.5 | 37.5 | – | –
O=C(c1ccc(NCCn2ccnc2)cc1)C1CC1c1ccc(Cl)cc1 (centres undefined) | 6.25 µg/mL (≈ 17.1 µM) | 0.062 (≈ 0.169 µM) | 0.035 (≈ 0.0957 µM) | 243 (≈ 665 µM) | 6948.57 | 48.6 | 50.2 | – | –
CC(C)CCCC(C)Nc1ccc(C(=O)C2CC2c2ccc(Cl)cc2)cc1 (centres undefined) | > 12.5 µg/mL | – | – | – | – | 17.5 | 27.4 | – | –
O=C(c1ccc(NCc2ccco2)cc1)C1CC1c1ccc(Cl)cc1 (centres undefined) | 3.12 µg/mL (≈ 8.87 µM) | 10 (≈ 28.4 µM) | 1.71 (≈ 4.86 µM) | 256 (≈ 727 µM) | 149.64 | 16.5 | 27.4 | – | –
O=C(c1ccc(N2CCCCC2)cc1)C1CC1c1ccc(Cl)cc1 (centres undefined) | > 12.5 µg/mL | 10 (≈ 29.4 µM) | 6.05 (≈ 17.8 µM) | 284 (≈ 836 µM) | 46.99 | – | – | – | –
O=C(c1ccc(NCCO)cc1)C1CC1c1ccc(Cl)cc1 (centres undefined) | > 12.5 µg/mL | 2 (≈ 6.33 µM) | 0.6 (≈ 1.9 µM) | 305 (≈ 966 µM) | 508.33 | – | – | – | –
CCN(CC)CCCC(C)Nc1ccnc2cc(Cl)ccc12 (centres undefined) [CHLOROQUINE] | – | 0.05 (≈ 0.156 µM) | – | – | – | – | – | – | –
CCCCCCCNc1ccc(C(=O)C2CC2c2ccc(OC)c(OC)c2)cc1 (centres undefined) | > 12.5 µg/mL | 10 (≈ 25.3 µM) | 2.24 (≈ 5.66 µM) | 273 (≈ 689 µM) | 121.67 | – | – | – | –
O=C(c1ccc(NCCn2cncn2)cc1)C1CC1c1ccc(Cl)cc1 (centres undefined) | 12.5 µg/mL (≈ 34.1 µM) | 10 (≈ 27.3 µM) | 3.41 (≈ 9.3 µM) | 39.9 (≈ 109 µM) | 11.7 | 17.9 | 30.1 | – | –
NNC(=O)c1ccncc1 [ISONIAZID] | 0.025 µg/mL (≈ 0.182 µM) | – | – | – | – | – | – | – | –
